In publication PMC5499704 (Journal of medicinal chemistry, 2016):

Legend:
MCF-7 = assay: Proliferation of breast cancer cells, MCF-7; assay type: cell-based; settings: Homo sapiens, MCF7, 120 h, read-out: IC50, proliferation
Procedure, shortened: (§1)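 Cells grown in phenol red-free DMEM with 5% FBS at 37 °C, 5% CO2. MCF-7/TamR cells were derived by prolonged 4-hydroxytamoxifen exposure. Cells seeded at 50000/well, then treated 5 days with test compound at six doses from 10−10 to 10−5 M, with DMSO vehicle. Viable cells counted by Coulter counter. Survival expressed as a percentage of vehicle, and IC50 taken from dose–response curves.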

MCF-7/TamR = assay: Proliferation of breast cancer cells, MCF-7/TamR; assay type: cell-based; settings: Homo sapiens, MCF7, 120 h, read-out: IC50, proliferation
Procedure, shortened: as §1

T47D-kb-Luc cells = assay: T47D-kb-Luc ERE luciferase reporter gene assay; assay type: cell-based, human; settings: at 1 nM, in the presence of 0.01 nM estradiol (E2)
Procedure, shortened: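 Stably transfected T47D-kb-Luc reporter cells were stimulated with estradiol at 10−11 M plus test compound at 0.1, 1 or 10 nM. ERE-driven activity was read as relative luciferase units and normalized to the estradiol-only control. Run in quadruplicate in at least three separate experiments, reported as mean ± SD (%).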

ERα [1] = biological target: T1, ERα (Homo sapiens, UniProt P03372); assay: Western blot of ERα downregulation in T47D cells; assay type: cell-based; settings: dose range 0.03–1 μM
T1 sequence (P03372 1-595): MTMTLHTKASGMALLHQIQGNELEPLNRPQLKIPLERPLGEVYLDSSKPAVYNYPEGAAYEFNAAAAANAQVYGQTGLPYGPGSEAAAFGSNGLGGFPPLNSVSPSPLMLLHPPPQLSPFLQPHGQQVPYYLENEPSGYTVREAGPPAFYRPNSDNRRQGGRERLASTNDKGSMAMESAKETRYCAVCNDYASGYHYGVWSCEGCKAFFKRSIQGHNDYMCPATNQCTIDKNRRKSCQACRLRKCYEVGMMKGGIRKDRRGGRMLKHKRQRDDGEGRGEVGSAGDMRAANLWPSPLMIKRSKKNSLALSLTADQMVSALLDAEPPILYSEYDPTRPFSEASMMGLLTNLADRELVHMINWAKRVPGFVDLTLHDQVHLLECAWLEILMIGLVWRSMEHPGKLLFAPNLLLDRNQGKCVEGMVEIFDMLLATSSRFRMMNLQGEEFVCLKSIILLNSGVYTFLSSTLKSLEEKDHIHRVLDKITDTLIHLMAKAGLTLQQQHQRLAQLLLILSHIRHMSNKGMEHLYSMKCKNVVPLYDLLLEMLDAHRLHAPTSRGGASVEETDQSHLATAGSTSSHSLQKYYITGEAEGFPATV

[2] = Stability in culture media in vitro; assay type: in vitro ADME; settings: dissolved in ethanol then diluted in culture media for an extended period of time
ERα [3] = biological target: T1, ERα; assay: Western blot of ERα downregulation in T47D/PKCα cells; assay type: cell-based; settings: dose range 0.03–1 μM
[4] = patients, cited from earlier work

IC50 (MCF-7)	IC50 (MCF-7/TamR)	SMILES	inhibition of E2-induced luciferase (ERE activity) (T47D-kb-Luc cells)	ER downregulation level (ERα [1])	metabolic stability in vitro [2]	ER downregulation level (ERα [3])	peak blood concentration ([4]; 500 mg im, FINDER1 and FINDER2 clinical trials ref 3, 5)	time to reach steady-state serum concentration ([4]; im monthly dose of 250 mg ref 4)
0.0033 µM	22 µM	CC/C(=C(\c1ccc(O)cc1)c1ccc(OCCN(C)C)cc1)c1ccccc1 [Compound 4-OHT, 4-hydroxytamoxifen]	–	–	–	–	–	–
–	–	C[C@]12CC[C@@H]3c4ccc(B(O)O)cc4C[C@@H](CCCCCCCCC[S+]([O-])CCCC(F)(F)C(F)(F)F)[C@H]3[C@@H]1CC[C@@H]2O (stereo partly drawn) [Compound 5, ((7R,8R,9S,13S,14S,17S)-17-Hydroxy-13-methyl-7-(9-((4,4,5,5,5-pentafluoropentyl)sulfinyl)nonyl)-7,8,9,11,12,13,14,15,16,17-deca-hydro-6H-cyclopenta[a]phenanthren-3-yl)boronic Acid]	completely blocking the estrogen response element (ERE) activity	greater than 50%	metabolic stability was later confirmed in vitro	greater than 50%	–	–
–	–	C[C@]12CC[C@@H]3c4ccc(O)cc4C[C@@H](CCCCCCCCC[S+]([O-])CCCC(F)(F)C(F)(F)F)[C@H]3[C@@H]1CC[C@@H]2O (stereo partly shown) [fulvestrant]	–	greater than 50%	–	greater than 50%	< 25 ng/mL	over 3 months
